# Screening results: PubChem, several laboratories
# The full list was thinned out, with hits kept by preference.
# Lmaj promast: reduces viability of Leishmania major promastigotes; resazurin fluorescence viability; inhibition, % at 10 µM; actives 9% (n = 200,000); AID 1063; in the data active = inhibition above about 50%;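 note: promastigotes grown with compound for 44 hours at 28 °C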
# T cruzi inh: T. cruzi replication inhibition; AID 1885; T. cruzi beta-gal in NIH3T3, luminescence, 90 h; inhibition, % (concentration not given with the values); actives 1.4% (n = 300,000);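 active = mean inhibition across valid replicates above about 55%, limit read from the data; inconclusive = mean below that limit but half or more replicates reach it; inactive = mean below it, under half of replicates reach it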;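 note: signal also drops with host cell toxicity which is not excluded here; 0% = plate median of DMSO wells and 100% = zero luminescence signal; higher percent means less beta-gal luminescence so fewer parasites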
#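 Assay system: NIH/3T3 host cells with β-galactosidase reporter T. cruzi; input: 5,000 host fibroblasts per well; compound: single 50 nL compound addition per well in DMSO; timing: ≥90 h infection period, 3 h prior cell attachment; measured by: GalScreen β-gal luminescence, detergent lysis, 60 min; evaluation: percent inhibition of parasite-derived β-gal signal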
# HSF-1 act: increases HSF-1 driven luciferase reporter signal; actives 1.7% (n = 300,000); AID 504408; NIH3T3-HGL HSF-1 luciferase reporter, MG132, 8 h; 100% = twice DMSO control signal; activation, % at 9 µM;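 active = mean replicate activation of at least 50% with a set share of replicates each reaching 50%; inconclusive = only one of those two conditions met; inactive = mean below 50% and too few replicates reaching it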;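 note: 0% = median of the neutral control wells and 100% = twice that signal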
# HSF1 inh: HSF1 inhibition; NIH3T3-HGL HSE-luciferase, MG132-induced, luminescence 8 h; active compounds read low; activity change, negative = inhibition, % at 7.5 µM (by protocol); actives 0.77% (n = 300,000); AID 2098;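 active = more than half of replicate wells show activity change below -50%, luminescence cut by over half; inconclusive = some wells, but at most half, below -50%; inactive = no replicate well below -50%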;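 note: luciferase reports HSF-1 transcriptional activity via heat shock element; 0% = median of DMSO wells and -100% = zero luminescence signal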
# Hsp70 act: transcriptional activators of Hsp70; activation, % at 10 µM; HeLa Hsp70 promoter luciferase reporter, luminescence; scaled: vehicle 0, proteasome-inhibitor control 100%; actives 0.04% (n = 200,000);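 active = activation above the mean across all tested compounds plus 3 SD, cutoff set per campaign, cut at about 5.5% in these data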;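 note: 100% = MG132 at 30 µM as the positive control and 0% = DMSO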
# * hit, by the source's call; ? = inconclusive; . = not tested or not shown.
SMILES,Lmaj promast,T cruzi inh,HSF-1 act,HSF1 inh,Hsp70 act
O=C(Cc1ccccc1F)Nc1nc(-c2ccc(F)c(F)c2)cs1,.,12,-7,5,.
Cc1ccc(/C=C(\C#N)C(=O)NC(C)C)o1,-2,-2,-16,-6,0
CCCSc1cc(=O)n(-c2ccc(F)cc2)nc1C(=O)OCC,2,-5,-13,-6,0
CC(NC(=O)c1ccc2c(c1)OCO2)c1ccccc1 (configuration not stated),.,-7,-79,-71*,.
Cc1ccc2nc(-c3ccncc3)c(NC3CCCCC3)n2c1,65*,60*,27,12,0
NC(=S)N/N=C/c1coc2ccc(Cl)cc2c1=O,-7,-7,25,12,0
COc1cccc(N2CC(C(=O)Nc3nnc(SCC(=O)Nc4cc(C)on4)s3)CC2=O)c1 (configuration not stated),-5,-8,0,1,0
c1ccc(-c2cc(-c3nc4ccccc4[nH]3)c3ccccc3n2)cc1,26,55*,4,-2,0
CCOc1ccc(N=Nc2ccc(O)c3ncccc23)cc1,.,65*,89*,54,.
CCOc1ccc(CN(C)CC(=O)Nc2cccc(S(=O)(=O)N(C)c3ccccc3)c2)cc1,74*,73*,0,13,0
O=C(NCC(=O)N1CC(O)CC1C(=O)N1CCCC1C(=O)OCc1ccccc1)OCc1ccccc1 (configuration not stated),-4,39,39,3,0
CCN(CC)S(=O)(=O)c1ccc(Cl)c(NC(=O)COC(=O)c2ccc([N+](=O)[O-])o2)c1,.,-4,5,7,.
CC1(C)CC(=O)C2=C(C1)N=C1c3ccccc3C(=O)C1C2c1ccc(Cl)cc1 (configuration not stated),94*,53,26,15,0
Cc1cc(C)c(C)c(OCCOCCN2CCOCC2)c1,55*,14,44,1,0
COc1cc(OC)c(NC(=O)CCNC(=O)Cn2cnc3ccccc3c2=O)cc1Cl,-3,-7,51*,8,0
c1ccc(CCNc2ccnc3cc4ccccc4cc23)cc1,100*,59*,18,11,0
Cc1ccc(C(=O)NCc2nc3ccccc3[nH]2)o1,.,-8,9,2,.
CCCC(=O)Nc1nc(C)c(-c2csc(Nc3ccccc3C)n2)s1,10,-15,-2,0,0
COc1ccc2nc(NC(=O)c3cc(S(=O)(=O)N4CCOCC4)ccc3C)sc2c1,56*,13,5,2,0
Cc1nc(N2CCC(C)CC2)c2c(C)c(C(=O)Nc3ccc(C)c(F)c3)sc2n1,11,38,20,10,0
CC(Sc1ncnc2sccc12)C(=O)Nc1ccc(C(N)=O)cc1 (configuration not stated),0,-9,27,0,0
CN(C)CCCN1c2ccccc2Sc2ccc(C(F)(F)F)cc21,47,28,2,0,0
COCC(C)NC(=O)CSc1nc(-c2ccccc2)c(-c2ccccc2)o1 (configuration not stated),0,15,47,17,0
Cc1c(OCC(=O)NCC2CCC(C(=O)NCCCO)CC2)ccc2c(-c3ccccc3)cc(=O)oc12 (configuration not stated),.,-1,1,-1,.
Fc1ccc(-n2nnc(-c3cnc4ccccc4c3)n2)cc1,-2,-6,-19,-9,0
SMILES,Lmaj promast,T cruzi inh,HSF-1 act,HSF1 inh,Hsp70 act
COc1ccc(NC(=O)n2ncc3cc(Cl)ccc32)cc1OC,.,-4,53*,22,.
Clc1ncccc1-c1nc2ccccc2n1Cc1ccccc1,94*,2,-12,0,0
Cc1ccc2nc3c(c(Nc4ccc5c(c4)OCCO5)c2c1)CCC3,98*,33,-7,-8,0
CS(=O)(=O)Nc1ccccc1C(=O)NCCSc1ccc(Cl)cc1,.,-10,25,7,.
COc1ccc(CCN2CC(C#N)=C3c4cc(OC)c(OC)cc4CCN3C2)cc1OC,95*,-7,-5,-3,0
CC1CCN(CCC(=O)N/N=C/c2ccc([N+](=O)[O-])cc2)CC1,81*,10,-1,6,0
COc1cc(CNCC(O)c2ccccc2)ccc1OCc1ccc(Cl)nc1 (configuration not stated),100*,17,?,21,0
Cc1cc(SCC(=O)Nc2c(C)n(C)n(-c3ccccc3)c2=O)n2c(nc3ccccc32)c1C#N,87*,.,.,.,0
COC(=O)c1ccc(CN2CCCC(CCC(=O)NCc3ccc(C)o3)C2)cc1 (configuration not stated),77*,69*,-15,1,0
COc1ccc(S(=O)(=O)N(C)C)cc1NC(=O)Cc1cccs1,-2,1,19,-5,0
C#Cc1ccc(CN2CCN(Cc3ccsc3)C(CCO)C2)cc1 (configuration not stated),-4,17,5,-2,0
COc1ccccc1CNC(=O)CCS(=O)(=O)c1cccc2nonc12,-4,-6,5,4,0
N#Cc1c(SCC(=O)O)nc(-c2ccccc2)c2c1CCCC2,-10,15,-7,-4,0
COc1ccc(C(CC(=O)Nc2cc(OC)cc(OC)c2)n2cccc2)cc1 (configuration not stated),96*,56*,8,5,0
CC(=O)NC(Cc1c[nH]c2ccccc12)C(=O)OCC(=O)Nc1ccc2c(c1)OCO2 (configuration not stated),2,8,17,5,0
COc1ccc(N2C(=O)CCC(C(=O)N3CCN(c4ccccn4)CC3)C2c2ccc(F)cc2)cc1 (configuration not stated),0,13,5,-4,0
Cc1cc(Cl)c(S(=O)(=O)N2CCSCC2)cc1OCC(=O)NC1CCCCC1,25,11,10,4,0
Cc1c(Nc2ccc(C=O)cc2)c(=O)n(-c2ccccc2)n1C,6,6,-7,0,0
Cc1ccc(Cn2nc(C)c(NC(=O)CCCn3nc([N+](=O)[O-])c(Cl)c3C)c2C)cc1,8,39,37,14,0
COc1ccc(N=CC2=C(O)c3ccccc3C2=O)c(OC)c1,7,19,-78,-73*,0
Cc1ccc(C(c2c(C)n(C)n(-c3ccccc3)c2=O)c2c(C)n(C)n(-c3ccccc3)c2=O)s1,94*,3,17,6,0
Cc1cc(C(=O)N/N=C/C=C/c2cccc([N+](=O)[O-])c2)n[nH]1,57*,3,31,6,0
Cc1cc(F)ccc1NCc1cc2c(cc1[N+](=O)[O-])OCO2,13,-13,53*,17,0
COc1ccc(O)c(/C=N/NC(=S)Nc2cccnc2)c1,94*,-6,1,5,0
Cc1cc(/C=N/n2cnnc2)c(C)n1-c1ccc(OCc2ccccc2F)cc1,77*,38,1,-6,0
